Measurements published in ChEMBL document CHEMBL2169781, “Discovery and biological evaluation of a novel class of dual microsomal prostaglandin E2 synthase-1/5-lipoxygenase inhibitors based on 2-[(4,6-diphenethoxypyrimidin-2-yl)thio]hexanoic acid” (J Med Chem, 2011).

What was measured:
[1] = biological target: T1, Polyunsaturated fatty acid 5-lipoxygenase (Homo sapiens, UniProt P09917); assay: Inhibition of 5-lipoxygenase-mediated 5(S)-H(p)ETE formation in A23187-stimulated human PMNL incubated 10 mins prior to A23187 challenge
T1 sequence (P09917 whole entry): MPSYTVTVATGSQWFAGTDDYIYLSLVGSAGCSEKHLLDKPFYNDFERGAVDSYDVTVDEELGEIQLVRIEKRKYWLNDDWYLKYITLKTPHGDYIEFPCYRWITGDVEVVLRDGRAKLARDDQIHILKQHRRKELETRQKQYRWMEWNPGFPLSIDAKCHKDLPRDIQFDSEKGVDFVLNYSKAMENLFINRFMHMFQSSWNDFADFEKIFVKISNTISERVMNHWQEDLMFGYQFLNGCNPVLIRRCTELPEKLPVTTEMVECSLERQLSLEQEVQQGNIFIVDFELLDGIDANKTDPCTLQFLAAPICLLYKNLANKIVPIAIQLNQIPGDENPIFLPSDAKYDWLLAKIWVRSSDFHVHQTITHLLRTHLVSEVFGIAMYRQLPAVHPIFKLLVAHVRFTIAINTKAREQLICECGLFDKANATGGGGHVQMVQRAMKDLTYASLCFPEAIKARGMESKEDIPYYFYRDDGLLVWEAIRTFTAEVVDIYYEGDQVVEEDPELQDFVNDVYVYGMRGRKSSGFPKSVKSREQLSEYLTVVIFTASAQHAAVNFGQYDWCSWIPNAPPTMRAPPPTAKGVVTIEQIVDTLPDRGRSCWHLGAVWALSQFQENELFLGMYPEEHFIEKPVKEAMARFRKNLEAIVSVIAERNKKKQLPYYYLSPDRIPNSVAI

Prostaglandin E synthase = biological target: T2, Prostaglandin E synthase (Homo sapiens, UniProt O14684); assay: Inhibition of mPGES-1 in human IL-1beta-stimulated A549 cell microsomes assessed as reduction of PGE2 formation from PGH2 after 15 mins by RP-HPLC analysis; set-up: species or system Microsome
T2 sequence (O14684 whole entry): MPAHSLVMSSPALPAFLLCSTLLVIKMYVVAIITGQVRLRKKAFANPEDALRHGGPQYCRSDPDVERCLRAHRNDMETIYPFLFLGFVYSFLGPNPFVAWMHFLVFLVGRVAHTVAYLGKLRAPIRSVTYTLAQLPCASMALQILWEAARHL
Procedure, shortened: (§1)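 A549 cells in DMEM with 2% FCS for 16 h, induced with IL-1β (1 ng/mL) for 72 h, homogenized. Microsomal pellet (174 000 × g) diluted in 0.1 M potassium phosphate pH 7.4 with 2.5 mM glutathione, given compound or DMSO for 15 min. PGH₂ added (20 μM final), 1 min at 4 °C, stopped with FeCl₂/citric acid. PGE₂ by SPE and RP-HPLC (UV 195 nm), 11β-PGE₂ internal standard. Tested up to 10 μM; IC₅₀ reported only above 50% inhibition at 10 μM.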

[2] = biological target: T3, Prostaglandin E synthase (Homo sapiens) (UniProt O14684); assay: Inhibition of mPGES-1 in human IL-1beta-stimulated A549 cell microsomes assessed as residual activity by measuring reduction of PGE2 formation from PGH2 at 10 uM after 15 mins by RP-HPLC analysis; settings: Microsome
T3 sequence (whole entry): T2 sequence (O14684 whole entry)
Procedure, shortened: as §1

[3] = biological target: T1, Polyunsaturated fatty acid 5-lipoxygenase; assay: Inhibition of human recombinant 5-lipoxygenase-mediated product formation from arachidonic acid after 5 to 10 mins by HPLC analysis
Procedure, shortened: (§2)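 Human 5-LO expressed in E. coli BL21 (pT3-5LO) at 37 °C, purified and used at once. Enzyme (0.5 μg/mL in PBS/EDTA with 1 mM ATP) preincubated with compound 5–10 min at 4 °C, prewarmed 30 s at 37 °C, started with 2 mM CaCl₂ + 20 μM AA (±1 μM 13(S)-HpODE), 10 min at 37 °C, stopped with cold methanol, products by HPLC.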

[4] = biological target: T4, Polyunsaturated fatty acid 5-lipoxygenase (Homo sapiens) (UniProt P09917); assay: Inhibition of human recombinant 5-lipoxygenase-mediated product formation from arachidonic acid assessed as remaining activity at 10 uM after 5 to 10 mins by HPLC analysis
T4 sequence (whole entry): T1 sequence (P09917 whole entry)
Procedure, shortened: as §2

[5] = biological target: T4, Polyunsaturated fatty acid 5-lipoxygenase (Homo sapiens); assay: Selectivity ratio of IC50 for human recombinant 5-lipoxygenase in cell-free system to IC50 for 5-lipoxygenase-mediated 5(S)-H(p)ETE formation in A23187-stimulated PMNL
[6] = Cytotoxicity in human polymorphonuclear leukocytes assessed as cell viability at 10 uM after 30 mins by MTT assay
[7] = biological target: Prostaglandin G/H synthase 2 (Homo sapiens) (UniProt P35354); assay: Inhibition of human recombinant COX-2 mediated formation of 12-HHT from arachidonic acid assessed as remaining activity at 10 uM after 5 mins by HPLC analysis
[8] = biological target: Prostaglandin G/H synthase 1 (Ovis aries) (UniProt P05979); assay: Inhibition of ovine COX-1 mediated formation of 12-HHT from arachidonic acid assessed as remaining activity at 10 uM after 5 mins by HPLC analysis
[9] = biological target: T1, Polyunsaturated fatty acid 5-lipoxygenase; assay: Inhibition of 5-lipoxygenase-mediated 5(S)-H(p)ETE formation in fMLP-stimulated human PMNL incubated 10 mins prior to fMLP challenge

Compound	IC50 [1]	IC50 (Prostaglandin E synthase)	Activity [2]	IC50 [3]	Activity [4]	Ratio IC50 [5]	Activity [7]	Activity [8]	IC50 [9]	Activity [6]
CCCCC(Sc1nc(OCCC2CCCCCC2)cc(OCCC2CCCCCC2)n1)C(=O)O (stereo not drawn)	2400 nM	> 10 µM	62.4%	> 10 µM	53.8%					
CCCCC(Sc1nc(OCCC2CCCC2)cc(OCCC2CCCC2)n1)C(=O)O (stereo not drawn)	4000 nM	> 10 µM	90%	6.8 µM						
CCCCC(Sc1nc(OCCc2ccc(OC(F)(F)F)cc2)cc(OCCc2ccc(OC(F)(F)F)cc2)n1)C(=O)O (stereo not drawn)	500 nM	> 10 µM	88.3%	> 10 µM	56.4%	> 20				
CCCC/C(=C\c1cc(OCc2ccc(C(F)(F)F)cc2)ccc1OCc1ccc(C(F)(F)F)cc1)C(=O)O	200 nM	> 10 µM	55.1%	4.4 µM			102%	82.6%		Non-toxic
CCCCC(Sc1nc(OCCC2CC2)cc(OCCC2CC2)n1)C(=O)O (stereo not drawn)	1200 nM	9.6 µM		9.3 µM						
CCCCC(Sc1cc(OCCc2ccccc2)cc(OCCc2ccccc2)c1)C(=O)O (stereo not drawn)	800 nM	4.6 µM		7.2 µM			110%	71.3%		Non-toxic
CCCCC(Sc1nc(OCc2ccccc2)cc(OCc2ccccc2)n1)C(=O)O (stereo not drawn)		3.8 µM		5 µM					1800 nM	
CCC(Sc1nc(OCCc2ccccc2)cc(OCCc2ccccc2)n1)C(=O)O (stereo not drawn)		7.3 µM		9 µM					2800 nM	
CCCCC(Sc1nc(OCCC(C)C)cc(OCCC(C)C)n1)C(=O)O (stereo not drawn)	1200 nM	> 10 µM	54.5%	6.8 µM						
CCCCC(Sc1nc(OCCc2ccsc2)cc(OCCc2ccsc2)n1)C(=O)O (stereo not drawn)	600 nM	6.5 µM		9.3 µM						
CCCCC(Cc1ccc(OCCc2ccccc2)cc1OCCc1ccccc1)C(=O)O (stereo not drawn)		> 10 µM	90.1%	> 10 µM	85.6%		110%	99.1%	> 10000 nM	Non-toxic
CCCC/C(=C\c1cc(OCCc2ccc(C(F)(F)F)cc2)ccc1OCCc1ccc(C(F)(F)F)cc1)C(=O)O	300 nM	3.5 µM		> 10 µM	55.6%	> 20	102%	81%		Non-toxic
CCCCC(Cc1cccc(OCCc2ccccc2)c1OCCc1ccccc1)C(=O)O (stereo not drawn)	2100 nM	3.9 µM		4.9 µM			89.6%	66.1%		Non-toxic
CCCCC(Sc1nc(OCCc2ccc(C#N)cc2)cc(OCCc2ccc(C#N)cc2)n1)C(=O)O (stereo not drawn)	700 nM	5.9 µM		6.6 µM						
CCCCC(Sc1nc(OCCc2ccc([N+](=O)[O-])cc2)cc(OCCc2ccc([N+](=O)[O-])cc2)n1)C(=O)O (stereo not drawn)	500 nM	3.7 µM		2.8 µM						
O=C(O)CSc1nc(OCCc2ccccc2)cc(OCCc2ccccc2)n1	7600 nM	> 10 µM		> 10 µM	57%					
CCCCC(Sc1nc(OCCc2ccc(OC)cc2)cc(OCCc2ccc(OC)cc2)n1)C(=O)O (stereo not drawn)	300 nM	> 10 µM	63.7%	7 µM		> 20				
CCCC/C(=C\c1cc(OCCC2CCCCC2)ccc1OCCC1CCCCC1)C(=O)O	800 nM	3.4 µM		> 10 µM	73%		123%	76.4%		Non-toxic

More lines, in order of falling IC50 (Prostaglandin E synthase), values ahead:

IC50 [1]	IC50 (Prostaglandin E synthase)	Activity [2]	IC50 [3]	Activity [4]	Ratio IC50 [5]	Activity [7]	Activity [8]	IC50 [9]	Compound	Activity [6]
600 nM	3.4 µM		> 10 µM		> 20	92.5%	71.6%		CCCCC(Oc1cc(OCCc2ccccc2)cc(OCCc2ccccc2)c1)C(=O)O (stereo not drawn)	Non-toxic
700 nM	2.8 µM		> 10 µM	62.7%		81.4%	81.4%		CCCC/C(=C\c1cc(OCCc2ccccc2)cc(OCCc2ccccc2)c1)C(=O)O	Non-toxic
6000 nM	2.7 µM		> 10 µM	54%		86.4%	95.8%		CCCCC(Cc1ccc(OCCc2ccccc2)c(OCCc2ccccc2)c1)C(=O)O (stereo not drawn)	Non-toxic
4700 nM	2.4 µM		> 10 µM	80.3%		78.4%	78.7%		CCCCC(Cc1cc(OCCc2ccccc2)cc(OCCc2ccccc2)c1)C(=O)O (stereo not drawn)	Non-toxic
800 nM	2.4 µM		9 µM						CCCCC(Sc1nc(OCCC2CCCCC2)cc(OCCC2CCCCC2)n1)C(=O)O (stereo not drawn)	
	2.4 µM		> 10 µM	65.5%		66.5%	63.8%	900 nM	CCCCC(Cc1cc(OCCc2ccccc2)ccc1OCCc1ccccc1)C(=O)O (stereo not drawn)	Non-toxic
900 nM	2.2 µM		2.7 µM						CCCCC(Sc1nc(OCCCc2ccccc2)cc(OCCCc2ccccc2)n1)C(=O)O (stereo not drawn)	
500 nM	1.9 µM		2.2 µM						CCCCC(Sc1nc(OCCc2ccc(C(F)(F)F)cc2)cc(OCCc2ccc(C(F)(F)F)cc2)n1)C(=O)O (stereo not drawn)	
	1.5 µM		> 10 µM	78.2%		94.4%	68%	900 nM	CCCC/C(=C\c1cc(OCCc2ccccc2)ccc1OCCc1ccccc1)C(=O)O	Non-toxic
	1.2 µM		4.9 µM					800 nM	O=C(O)C(Sc1nc(OCCc2ccccc2)cc(OCCc2ccccc2)n1)c1ccccc1 (stereo not drawn)	
600 nM	1.2 µM		4.7 µM						CCCCC(Sc1nc(OCCc2ccccc2)cc(OCCc2ccccc2)n1)C(=O)O (stereo not drawn)	
	1.1 µM		> 10 µM	91.3%		113%	86.8%	800 nM	CCCC/C(=C\c1cccc(OCCc2ccccc2)c1OCCc1ccccc1)C(=O)O	Non-toxic
700 nM	0.9 µM		2.2 µM						CCCCC(Sc1nc(OCCCCc2ccccc2)cc(OCCCCc2ccccc2)n1)C(=O)O (stereo not drawn)	
500 nM	0.9 µM		3.1 µM						CCCCC(Sc1nc(OCCc2ccc(C)cc2)cc(OCCc2ccc(C)cc2)n1)C(=O)O (stereo not drawn)	
